According to ChEMBL document CHEMBL4017492, “Discovery of a para-Acetoxy-benzyl Ester Prodrug of a Hydroxamate-Based Glutamate Carboxypeptidase II Inhibitor as Oral Therapy for Neuropathic Pain” (J Med Chem, 2017):
Active and inactive are the calls of the source. The calls are words filed in the database; no cut-off is given here.

Legend:
[1] = test system: Plasma; assay: Prodrug conversion in mouse plasma assessed as 4-Carboxy-alpha-[3-(hydroxyamino)-3-oxopropyl]-benzenepropanoic acid formation at 10 uM measured upto 60 mins by LC-MS/MS analysis; assay type: ADME, cell-free; details: 1 h
Summary of the method: (§1)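 Compounds at 10 μM spiked into mouse plasma and shaken at 37 °C. Triplicate aliquots taken at 0 and 60 min and quenched with 2 volumes of ice-cold acetonitrile containing losartan 5 μM as internal standard. Centrifuged and supernatant diluted with water. Parent loss and metabolites identified by LC–ESI-TOF on C18 using a formic acid/acetonitrile gradient and extracted-ion chromatograms.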

[2] = test system: Plasma; assay: (§2) Prodrug conversion in CD1 mouse plasma assessed as 4-Carboxy-alpha-[3-(hydroxyamino)-3-oxopropyl]-benzenepropanoic acid formation at 10 mg/kg equiv of 4-Carboxy-alpha-[3-(hydroxyamino)-3-oxopropyl]-benzenepropanoic acid after 30 mins by LC-MS/MS analysis; assay type: ADME, organism-based; details: in vivo, 0.5 h
Summary of the method: (§3)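 Male CD-1 mice (25–30 g) given a single oral dose equivalent to 10 mg/kg of parent, in 50 mM HEPES-buffered saline at pH 7.4. Killed by pentobarbital at 30 min and blood taken by cardiac puncture into heparin. Plasma stored at −80 °C, then assayed for parent by LC-MS/MS on C18 with a formic acid/acetonitrile gradient. Mean ± SEM, n = 3.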

[3] = target: Glutamate carboxypeptidase 2 (Homo sapiens, UniProt Q04609); assay: Inhibition of recombinant human glutamate carboxypeptidase 2 (44 to 750 residues) overexpressed in Drosophila Schneider S2 cells using [3H]-NAAG/NAAG as substrate preincubated for 15 mins followed by substrate addition measured after 20 mins by liquid scintillation counting method
Summary of the method: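 Radioenzymatic assay. rhGCPII (30 ng/mL) preincubated with inhibitor at varying concentrations for 15 min at 37 °C in 20 mM Tris, 150 mM NaCl, pH 8.0. Started with 0.31 μM NAAG plus 15 nM 3H-NAAG and run 20 min. Stopped with phosphate/EDTA/β-mercaptoethanol, pH 7.4. Released glutamate separated by ion exchange and counted by scintillation. IC50 obtained from inhibition curves.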

[4] = test system: Plasma; assay: Drug metabolism in mouse plasma assessed as 2-(4-(ethoxycarbonyl)benzyl)-5-(hydroxyamino)-5-oxopentanoic acid formation at 10 uM measured after 60 mins by LC-MS/MS analysis; assay type: ADME, cell-free; details: 1 h; summary of the method: as §1
[5] = Prodrug conversion in Tris/NaCl buffer assessed as 4-Carboxy-alpha-[3-(hydroxyamino)-3-oxopropyl]-benzenepropanoic acid formation at pH 8
Summary of the method: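 Stability tested under the enzyme assay conditions: 30 min in aqueous buffer (20 mM Tris, 150 mM NaCl), pH 8.0.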

[6] = test system: Rattus norvegicus; assay: Analgesic activity in Sprague-Dawley rat assessed as reduction in chronic constriction injury induced hyperalgesic neuropathic pain on ligated side at 4.6 mg/kg/day administered via oral gavage measured upto 8 days relative to vehicle-treated control; assay type: functional, organism-based
Summary of the method: (§4)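 Male Sprague–Dawley rats (200–250 g; n = 10–15 per group) with sciatic nerve loosely ligated (four 4.0 chromic gut ligatures, 1 mm apart). Testing began 10 days post-surgery. Plantar thermal stimulus (Hargreaves) applied to the hind paw, withdrawal latency read to 0.1 s. Dosed daily by oral gavage, and 1 h before each test session. Two sessions per week; compared with vehicle by Student's t-test.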

[7] = test system: Rattus norvegicus; assay: Effect on response latency to thermal stimulus in Sprague-Dawley rat at 4.6 mg/kg administered via oral gavage relative to vehicle-treated control; assay type: organism-based; details: in vivo; summary of the method: as §4
[8] = test system: Plasma; assay: as §2, with “analysis relative to 4-Carboxy-alpha-[3-(hydroxyamino)-3-oxopropyl]-benzenepropanoic acid alone” for “analysis”; assay type: ADME, organism-based; details: in vivo, 0.5 h; summary of the method: as §3
[9] = test system: Rattus norvegicus; assay: Analgesic activity in Sprague-Dawley rat assessed as reduction in chronic constriction injury induced hyperalgesic neuropathic pain on ligated side at 100 mg/kg/day administered via oral gavage measured upto 8 days relative to vehicle-treated control; assay type: functional, organism-based
Summary of the method: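 Male Sprague–Dawley rats (200–250 g; n = 10–15 per group) received sciatic nerve constriction with four loose 4.0 chromic gut ligatures spaced 1 mm apart. Testing began 10 days after surgery. Dosing was daily by oral gavage, given 1 h before testing on test days. Hind-paw withdrawal latency to a plantar thermal stimulus (Hargreaves) was read to 0.1 s, with normal response within 15 s. Difference score was nonligated minus ligated latency. Sessions were twice weekly, and groups were compared by t-test versus control.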

[10] = test system: Plasma; assay: Metabolic stability in mouse plasma at 10 uM measured upto 60 mins by LC-MS/MS analysis; assay type: ADME, cell-free; details: 1 h; summary of the method: as §1

Chain of Glutamate carboxypeptidase 2 (Q04609 whole entry, the tested form may be a part): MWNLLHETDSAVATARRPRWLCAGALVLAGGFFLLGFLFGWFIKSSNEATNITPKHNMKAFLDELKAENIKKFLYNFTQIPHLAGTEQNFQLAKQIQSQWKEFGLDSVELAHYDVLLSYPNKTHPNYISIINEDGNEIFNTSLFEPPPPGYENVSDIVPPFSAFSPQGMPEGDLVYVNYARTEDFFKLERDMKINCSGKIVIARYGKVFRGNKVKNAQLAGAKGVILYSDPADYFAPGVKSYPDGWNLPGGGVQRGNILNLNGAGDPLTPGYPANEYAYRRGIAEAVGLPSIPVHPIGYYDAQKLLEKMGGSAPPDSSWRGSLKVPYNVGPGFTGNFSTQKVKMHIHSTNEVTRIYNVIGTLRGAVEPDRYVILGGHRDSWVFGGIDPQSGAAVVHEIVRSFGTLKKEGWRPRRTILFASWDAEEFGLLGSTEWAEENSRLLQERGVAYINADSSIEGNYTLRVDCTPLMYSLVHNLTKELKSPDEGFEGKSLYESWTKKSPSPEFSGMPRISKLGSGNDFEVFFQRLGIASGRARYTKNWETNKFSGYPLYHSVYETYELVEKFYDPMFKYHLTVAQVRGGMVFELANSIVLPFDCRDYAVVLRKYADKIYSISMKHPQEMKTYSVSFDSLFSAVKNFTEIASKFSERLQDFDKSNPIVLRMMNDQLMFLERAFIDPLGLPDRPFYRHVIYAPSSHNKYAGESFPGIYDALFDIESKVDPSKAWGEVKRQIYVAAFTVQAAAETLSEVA

Question: For `CCOC(=O)c1ccc(CC(CCC(=O)NOCc2ccc(OC(C)=O)cc2)C(=O)O)cc1` (centres undefined), which Drug metabolism [1] is on record?
Answer: The Drug metabolism was “Metabolite_Notdetected”.

Question: What about the Drug metabolism [2] of the same compound?
Answer: Its Drug metabolism is “Metabolite_Notdetected”.

Question: What about the IC50 [3] of the same compound?
Answer: Its IC50 is over 5 µM.

Question: What about the Drug metabolism [4] of the same compound?
Answer: Its Drug metabolism is “Metabolite_Detected”.

Question: For `Cc1oc(=O)oc1CONC(=O)CCC(Cc1ccc(C(=O)O)cc1)C(=O)O` (centres undefined), which Drug metabolism [5] is on record?
Answer: Its Drug metabolism is “Metabolite detected”.

Question: With `CCOC(=O)c1ccc(CC(CCC(=O)NOCc2ccc(OC(C)=O)cc2)C(=O)OCC)cc1` (centres undefined) as the compound, how does the Drug metabolism [2] read?
Answer: Its Drug metabolism is “Metabolite_Notdetected”.

Question: And the IC50 [3]?
Answer: The IC50 was over 5 µM.

Question: With `CC(=O)Oc1ccc(CONC(=O)CCC(Cc2ccc(C(=O)O)cc2)C(=O)O)cc1` (centres undefined) as the compound, how does the Drug metabolism [1] read?
Answer: Its Drug metabolism is “Metabolite_Detected”.

Question: And the Activity [6]?
Answer: The Activity was “Active”.

Question: And the Activity [7]?
Answer: Its Activity is “Non-Toxic”.

Question: What about the IC50 [3] of the same compound?
Answer: The IC50 was over 5 µM.

Question: And the “fold change (FC)” value [8]?
Answer: The value was 5.

Question: For `NCC1(CC(=O)O)CCCCC1`, which Activity [9] is on record?
Answer: Its Activity is “Active”.

Question: For `CC(=O)ONC(=O)CCC(Cc1ccc(C(=O)O)cc1)C(=O)O` (centres undefined), which IC50 [3] is on record?
Answer: The IC50 was over 5 µM.

Question: Which results are given for `CC(=O)Oc1ccc(CONC(=O)CCC(Cc2ccc(C(=O)OCOC(=O)OC(C)C)cc2)C(=O)O)cc1` (centres undefined)?
Answer: Drug metabolism [1]: Metabolite_Detected; IC50 [3]: > 5 µM; fold change (FC) [8]: 4

Question: Which Stability [10] does the source give for `O=C(CCC(Cc1ccc(C(=O)O)cc1)C(=O)O)NO` (centres undefined) here?
Answer: The Stability was “Stable”.

Question: What about the IC50 [3] of the same compound?
Answer: Its IC50 is 0.04 µM.
